For experiment [1], the target named is Delta-type opioid receptor (Homo sapiens, UniProt P41143). Nature of the experiment: Displacement of [3H]Naltrindole form human delta opioid receptor expressed in CHO cells. The experiment is classed as cell-based. In a few lines: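 Membranes from CHO cells stably expressing the human receptor incubated with 12 concentrations of compound and 0.2 nM [3H]naltrindole in 50 mM Tris–HCl, pH 7.5, with 10 mM MgCl2 and 0.5 mM PMSF, for 3 h at 25 °C. Filters were soaked in 0.1% PEI before filtration and scintillation counting. IC50 came from log-probit fit, and Ki = IC50/(1 + [radioligand]/Kd).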
(In general: In a radioligand displacement assay an active substance lowers the binding of a labelled ligand.)

The target in experiment [2] is T1, Kappa-type opioid receptor (Homo sapiens, UniProt P41145). Nature of the experiment: Displacement of [3H]U69593 form human kappa opioid receptor expressed in CHO cells. It is filed as cell-based.
The target in experiment [3] is Mu-type opioid receptor (Cavia porcellus, UniProt P97266). As to the kind of experiment: Displacement of [3H]DAMGO form mu opioid receptor in guinea pig brain.
Experiment [4] in a line: Displacement of [3H]Naltrindole form delta opioid receptor in guinea pig brain. Set-up: species or system Cavia porcellus. Summed up: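 Guinea pig brain membrane protein incubated with 12 concentrations of compound and 0.2 nM [3H]naltrindole in 50 mM Tris–HCl, pH 7.5, with 10 mM MgCl2 and 0.5 mM PMSF, for 3 h at 25 °C. Samples filtered onto polyethyleneimine-soaked glass fiber filters, washed, and counted by scintillation. IC50 came from log-probit fit, and Ki = IC50/(1 + [radioligand]/Kd).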

The target in experiment [5] is T1, Kappa-type opioid receptor. As to the kind of experiment: Activity at human cloned kappa opioid receptor expressed in CHO cells by [35S]GTPgammaS binding assay. The experiment is classed as functional, cell-based. For orientation: GTPγS resists hydrolysis and so accumulates on activated G proteins.
The target of experiment [6] is T2, Mu-type opioid receptor (Homo sapiens, UniProt P35372). As to the kind of experiment: Displacement of [3H]DAMGO form human mu opioid receptor expressed in CHO cells. It is filed as cell-based.
Experiment [7] relates to CHO. As to the kind of experiment: Ratio of Ki for human mu opioid receptor to Ki for human kappa opioid receptor expressed in CHO cells. It is filed as cell-based.
Experiment [8] addresses Kappa-type opioid receptor (Cavia porcellus, UniProt P41144). As to the kind of experiment: Displacement of [3H]U69593 form kappa opioid receptor in guinea pig brain.
Experiment [9] is filed under the species Cavia porcellus. Nature of the experiment: Ratio of Ki for delta opioid receptor to Ki for kappa opioid receptor in guinea pig brain.
In experiment [10] the test system is CHO. As to the kind of experiment: Ratio of Ki for human delta opioid receptor to Ki for human kappa opioid receptor expressed in CHO cells. The experiment is classed as cell-based.
The target in experiment [11] is T2, Mu-type opioid receptor. Nature of the experiment: Activity at human cloned mu opioid receptor expressed in CHO cells by [35S]GTPgammaS binding assay. The experiment is classed as functional, cell-based.
In experiment [12] the target is T2, Mu-type opioid receptor. Nature of the experiment: Activity at human cloned mu opioid receptor expressed in CHO cells assessed as inhibition of DAMGO-induced [35S]GTPgammaS binding. It is filed as functional, cell-based.
Experiment [13] deals with T1, Kappa-type opioid receptor. As to the kind of experiment: Activity at human cloned kappa opioid receptor expressed in CHO cells assessed as inhibition of U50488-induced [35S]GTPgammaS binding. It is filed as functional, cell-based.

28 compounds from ChEMBL document CHEMBL1139291, “Syntheses and opioid receptor binding properties of carboxamido-substituted opioids” (Bioorg Med Chem Lett, 2009) can be followed below.

Molecules are shown by their SMILES.

Sequence of Mu-type opioid receptor (Cavia porcellus, UniProt P97266) (P97266 whole entry): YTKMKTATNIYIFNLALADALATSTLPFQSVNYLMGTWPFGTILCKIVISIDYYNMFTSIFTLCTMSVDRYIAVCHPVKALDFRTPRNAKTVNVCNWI
T2 sequence (P35372 whole entry): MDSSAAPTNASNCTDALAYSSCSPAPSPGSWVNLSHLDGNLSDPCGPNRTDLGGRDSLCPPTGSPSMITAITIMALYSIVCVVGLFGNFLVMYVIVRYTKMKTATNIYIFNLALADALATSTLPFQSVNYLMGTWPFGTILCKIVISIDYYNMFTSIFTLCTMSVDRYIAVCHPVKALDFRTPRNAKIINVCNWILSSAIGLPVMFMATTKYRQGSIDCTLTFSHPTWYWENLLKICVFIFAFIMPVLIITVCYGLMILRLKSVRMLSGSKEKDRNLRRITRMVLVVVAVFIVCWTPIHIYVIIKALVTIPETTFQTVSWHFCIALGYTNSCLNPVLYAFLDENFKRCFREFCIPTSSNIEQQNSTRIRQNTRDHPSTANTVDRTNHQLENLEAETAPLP
T1 sequence (P41145 whole entry): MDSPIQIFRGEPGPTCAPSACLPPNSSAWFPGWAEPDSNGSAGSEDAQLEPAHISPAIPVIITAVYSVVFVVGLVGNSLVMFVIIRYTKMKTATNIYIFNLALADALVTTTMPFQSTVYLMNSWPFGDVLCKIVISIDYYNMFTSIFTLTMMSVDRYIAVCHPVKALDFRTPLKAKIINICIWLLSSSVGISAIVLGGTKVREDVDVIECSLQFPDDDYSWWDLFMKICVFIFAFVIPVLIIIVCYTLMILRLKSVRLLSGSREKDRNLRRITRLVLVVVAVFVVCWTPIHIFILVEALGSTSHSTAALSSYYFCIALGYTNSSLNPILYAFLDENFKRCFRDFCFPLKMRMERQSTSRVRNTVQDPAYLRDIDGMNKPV
Sequence of Kappa-type opioid receptor (Cavia porcellus, UniProt P41144) (P41144 whole entry): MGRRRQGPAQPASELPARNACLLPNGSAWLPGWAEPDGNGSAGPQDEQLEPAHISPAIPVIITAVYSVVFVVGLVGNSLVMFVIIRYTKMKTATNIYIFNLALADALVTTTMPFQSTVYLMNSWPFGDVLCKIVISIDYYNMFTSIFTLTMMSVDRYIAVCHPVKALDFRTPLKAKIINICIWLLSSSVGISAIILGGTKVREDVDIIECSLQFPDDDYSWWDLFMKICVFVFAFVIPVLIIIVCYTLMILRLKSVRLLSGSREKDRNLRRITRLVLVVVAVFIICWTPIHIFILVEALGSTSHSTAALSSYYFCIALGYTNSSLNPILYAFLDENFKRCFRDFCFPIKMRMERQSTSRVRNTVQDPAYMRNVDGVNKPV
Sequence of Delta-type opioid receptor (P41143 whole entry): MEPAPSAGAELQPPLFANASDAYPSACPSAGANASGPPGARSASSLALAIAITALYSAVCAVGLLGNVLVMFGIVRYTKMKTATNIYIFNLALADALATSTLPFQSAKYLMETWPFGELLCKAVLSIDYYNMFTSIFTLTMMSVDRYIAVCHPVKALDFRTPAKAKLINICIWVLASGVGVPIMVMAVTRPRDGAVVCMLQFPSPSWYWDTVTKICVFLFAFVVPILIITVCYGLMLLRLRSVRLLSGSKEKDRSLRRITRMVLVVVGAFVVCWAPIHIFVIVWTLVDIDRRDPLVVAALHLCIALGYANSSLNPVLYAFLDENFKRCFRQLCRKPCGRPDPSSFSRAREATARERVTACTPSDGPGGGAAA

As for `CC(C)=CCN1CC[C@@]2(C)c3cc(O)ccc3C[C@@H]1[C@@H]2C` (relative stereo), the Ki amounted to 180 nM in experiment [1] and 3 nM in [2].

Take `CC1C2C(=O)c3ccc(C(N)=O)cc3C1(C)CCN2CC1CC1` (stereo not drawn): the figures for the Ki in experiment [3] and in [4] were 1.4 nM and 20 nM, respectively. In experiment [5], this compound gave an EC50 of 9.6 nM.

For the compound `NC(=O)c1ccc2c3c1O[C@H]1[C@H](O)CC[C@@]4(O)[C@@H](C2)N(CC2CC2)CC[C@]314`, the Ki in experiment [6] was 2.5 nM; in experiment [1] it was greater than 10000 nM; in [2] it was 30 nM. For the same compound, the Ratio Ki in experiment [7] came out at 0.08.

For the compound `C[C@@H]1[C@@H]2Cc3ccc(O)cc3[C@@]1(C)CCN2C[C@H]1CCCO1`, the Ki turned out to be 4 nM in experiment [3], 67 nM in experiment [4] and 1.5 nM in experiment [8]. Further, in experiment [9], the Ratio Ki was 45. Moreover, in experiment [5], the EC50 was found to be 41 nM.

Regarding `C[C@@H]1[C@@H]2Cc3ccc(C(N)=O)cc3[C@@]1(C)CCN2C[C@H]1CCCO1`, the Ki in experiment [3] is 2.9 nM; in experiment [4], 34 nM; in experiment [8], 2.8 nM. In [5], this compound registered an EC50 of 170 nM.

On to `CC1C2Cc3ccc(C(N)=O)cc3C1(C)CCN2C` (stereo not drawn), for which the values for the Ki in experiment [6], in experiment [1] and in [2] were 1.6 nM, 320 nM and 19 nM, respectively. The Ratio Ki in experiment [7] turned out to be 0.08; in experiment [10], 17. Further, the EC50 in experiment [11] came out at 24 nM. Moreover, the IC50 in experiment [12] worked out at 25 nM.

Regarding `CC1C2Cc3ccc(C(N)=O)cc3C1(C)CCN2CCc1ccccc1` (stereo not drawn), the results for the Ki in experiment [6], in [1] and in experiment [2] were 0.015 nM, 1.2 nM and 0.55 nM, respectively. For the same compound, the Ratio Ki in experiment [7] was found to be 0.03; in experiment [10], 2. For the same compound, the EC50 turned out to be 5.3 nM in [11] and 4.4 nM in [5]. The IC50 in [13] is 640 nM.

With `CC(C)=CCN1CC[C@@]2(C)c3cc(C(N)=O)ccc3C[C@@H]1[C@@H]2C` (relative stereo), the Ki in experiment [1] came to 220 nM; in [2], 5.6 nM.

Consider `NC(=O)c1ccc2c3c1O[C@H]1C4NC5C(C[C@@]6(O)[C@H]7Cc8ccc(C(N)=O)c9c8[C@@]6(CCN7CC6CC6)[C@H]5O9)C4C[C@@]4(O)[C@@H](C2)N(CC2CC2)CC[C@]314` (stereo partly drawn), for which the figures for the Ki in experiment [6], in experiment [1] and in experiment [2] were 400 nM, 1000 nM and 21 nM, respectively. Moreover, the Ratio Ki in experiment [7] was determined as 19; in [10] it was 50.

`C=C1CC[C@@]2(O)[C@H]3Cc4ccc(C(N)=O)c5c4[C@@]2(CCN3CC2CC2)[C@H]1O5`: the Ki in experiment [6] worked out at 2.6 nM; in experiment [1] it was 67 nM; in experiment [2], 2.1 nM. Also, the Ratio Ki in experiment [7] was 1; in experiment [10], 32.

Regarding `CN(C)C[C@H]1CCCC[C@]1(O)c1cccc(C(N)=O)c1` (relative stereo), the results for the Ki in [6], in [1] and in [2] were 9.5 nM, 2400 nM and 350 nM, respectively. The Ratio Ki in [7] worked out at 0.03; in experiment [10], 7.

For the compound `C=CCN1CC[C@]23c4c5ccc(O)c4O[C@H]2[C@@H](O)C=C[C@H]3[C@H]1C5` [NALORPHINE], the Ki in experiment [6] stood at 0.19 nM; in [1], 120 nM; in experiment [2] it was 0.38 nM. The Ratio Ki in experiment [7] turned out to be 0.5; in experiment [10] it was 320.

Turning to `CCC12CCN(CC3CC3)C(C(=O)c3ccc(C(N)=O)cc31)C2C` (stereo not drawn), the Ki is 1.2 nM in experiment [3] and 9.8 nM in experiment [4]. The Ratio Ki in experiment [9] was 14.

In the case of `C=CCN1CC[C@]23c4c5ccc(C(N)=O)c4O[C@@H]2[C@@H](O)C=C[C@H]3[C@H]1C5`, the Ki in experiment [6] was 18 nM; in [1], greater than 10000 nM; in [2], 100 nM. Besides, the Ratio Ki in [7] amounted to 0.2.

As for `NC(=O)c1ccc2c3c1O[C@H]1[C@@H](O)CC[C@@]4(O)[C@@H](C2)N(CC2CC2)CC[C@]314`, the Ki was 7.1 nM in [6], greater than 10000 nM in [1] and 100 nM in [2]. For the same compound, the Ratio Ki in [7] was found to be 0.07.

As to `CCC12CCN(CC3CC3)C(C(=O)c3ccc(O)cc31)C2C` (stereo not drawn), the Ki is 0.78 nM in experiment [3] and 3.4 nM in [4].

As for `CN1CC[C@]23c4c5ccc(C(N)=O)c4O[C@H]2[C@@H](O)C=C[C@H]3[C@H]1C5`, the Ki in experiment [3] was determined as 34 nM; in experiment [4], 1900 nM; in experiment [8] it was 2000 nM. In addition, in [9], the Ratio Ki is 1.

With `C[C@H]1C2Cc3ccc(O)cc3[C@@]1(C)CCN2CCc1ccccc1`, the Ki in experiment [6] is 0.2 nM; in [1], 5 nM; in experiment [2], 2 nM. Also, the Ratio Ki was found to be 0.1 in experiment [7] and 2.5 in [10]. The values for the EC50 in experiment [11] and in experiment [5] were 27 nM and 8.1 nM, respectively.

Turning to `COc1cccc(C2(O)CCCCC2CN(C)C)c1` (stereo not drawn) [TRAMADOL], the inhibitory constant (Ki) in experiment [1] is 9.4 nM; in experiment [2], 14 nM.

Consider `CN(C)C[C@H]1CCCC[C@]1(O)c1cccc(O)c1` (relative stereo) [O-DESMETHYL TRAMADOL], for which the Ki amounted to 2900 nM in [1] and 450 nM in experiment [2].

`Oc1ccc2c(c1)[C@@]13CCCC[C@@]1(O)[C@@H](C2)N(CC1CCC1)CC3` [BUTORPHANOL] displayed an EC50 in [5] of 2.9 nM. That is a single-digit nanomolar value.

On to `NC(=O)c1ccc2c3c1O[C@H]1C(=O)CC[C@@]4(O)[C@@H](C2)N(CC2CC2)CC[C@]314`, for which the affinity in experiment [2], expressed as Ki, was 0.36 nM. Also, the Ratio Ki is 0.065 in experiment [7] and 50 in experiment [10].

For the compound `C[C@H]1[C@@H]2Cc3ccc(O)cc3[C@]1(C)CCN2C` [METAZOCINE], the Ki is 3.8 nM in [6], 140 nM in [1] and 9.9 nM in experiment [2]. The Ratio Ki turned out to be 0.4 in experiment [7] and 14 in experiment [10]. For the same compound, the results for the EC50 in [11] and in experiment [5] were 40 nM and 120 nM, respectively.

For the compound `CC1C2Cc3ccc(O)cc3[C@@]1(C)CCN2C[C@@H]1CCCO1` (single isomer, unassigned), the figures for the Ki in [3], in experiment [4] and in experiment [8] were 0.19 nM, 3.6 nM and 0.09 nM, respectively. Further, the Ratio Ki in experiment [9] was found to be 40. Further, the EC50 in [11] amounted to 2.7 nM; in experiment [5], 1 nM. Further, the IC50 in experiment [12] was determined as 17 nM.

In the case of `CC1C2Cc3ccc(C(N)=O)cc3C1(C)CCN2CC1CC1` (stereo not drawn), in experiment [1], the affinity corresponds to a Ki of 5.2 nM. That is a single-digit nanomolar value.

Take `C[C@H]1[C@H]2C(=O)c3ccc(O)cc3[C@]1(C)CCN2CC1CC1` [KETAZOCINE]: the Ki in experiment [4] turned out to be 20 nM; in experiment [8] it was 1 nM. Moreover, the EC50 is 21 nM in [11] and 3.3 nM in experiment [5]. In addition, the IC50 in experiment [12] is 130 nM.

Take `C[C@@H]1[C@@H]2Cc3ccc(C(N)=O)cc3[C@@]1(C)CCN2C[C@@H]1CCCO1`: the Ki amounted to 0.052 nM in experiment [3], 2 nM in experiment [4] and 0.089 nM in experiment [8]. The compound also displayed an EC50 in experiment [5] of 30 nM.

With `NC(=O)c1ccc2c(c1)[C@@]13CCCC[C@@]1(O)[C@@H](C2)N(CC1CCC1)CC3`, the Ki was determined as 0.15 nM in [6], 14 nM in experiment [1] and 0.39 nM in experiment [2]. For the same compound, the Ratio Ki came out at 0.38 in [7] and 40 in experiment [10]. Also, the IC50 in [12] was 30 nM. The response in experiment [5] was half-maximal at 3.8 nM (EC50).

Broadly, the Ki is the equilibrium dissociation constant of an inhibitor or competing ligand from its target. In general, EC50 refers to the midpoint of the concentration-response curve. A high value points to a need for much substance. The IC50 is the concentration at which inhibition is half-maximal.
